Measurements taken from ChEMBL document CHEMBL1641411, “Synthesis and optimization of novel 4,4-disubstituted cyclohexylbenzamide derivatives as potent 11β-HSD1 inhibitors” (Bioorg Med Chem Lett, 2011).
Calls of active or inactive are those of the source. No cut-off for these calls is given here.

Assays:
[1] = target: T1, Nuclear receptor subfamily 1 group I member 2 (Homo sapiens, UniProt O75469); experiment: Activation of PXR relative to control; design: concentration or dose not given beside the values
T1 sequence (O75469 whole entry): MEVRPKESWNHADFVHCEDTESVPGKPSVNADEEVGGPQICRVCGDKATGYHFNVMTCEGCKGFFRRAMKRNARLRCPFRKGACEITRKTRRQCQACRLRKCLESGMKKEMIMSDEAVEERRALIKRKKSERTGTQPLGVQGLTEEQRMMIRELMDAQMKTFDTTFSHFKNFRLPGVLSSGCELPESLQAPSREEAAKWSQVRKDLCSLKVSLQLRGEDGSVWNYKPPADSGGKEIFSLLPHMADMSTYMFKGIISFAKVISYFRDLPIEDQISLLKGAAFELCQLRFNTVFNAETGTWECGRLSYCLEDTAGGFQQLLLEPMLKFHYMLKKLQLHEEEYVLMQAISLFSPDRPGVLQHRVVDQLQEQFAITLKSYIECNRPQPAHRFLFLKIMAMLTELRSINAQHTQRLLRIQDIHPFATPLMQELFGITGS
Method in brief: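 PXR activation measured with compound at 2 µM, expressed as % of control.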

[2] = Metabolic stability in human liver microsomes assessed as compound turnover at 30 mins; format: ADME, Microsome; conditions: read-out: Stability
Method in brief: (§1)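 Compounds incubated with human or rat liver microsomes; percent turnover of parent measured at 30 min.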

[3] = Metabolic stability in rat liver microsomes assessed as compound turnover at 30 mins; format: ADME, Microsome; conditions: read-out: Stability; method in brief: as §1
[4] = Plasma concentration in cynomolgus monkey at 20 mg/kg, po after 2 hrs by LC/MS/MS analysis; format: ADME, organism-based, Macaca fascicularis; design: dose 20 mg/kg, route oral
Method in brief: (§2)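 Monkeys given oral doses of 4, 20 or 100 mg/kg in 1% methylcellulose/1% Tween 80 in sterile water, 5–6 animals per group. Plasma collected 2 h after dosing for drug concentration.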

[5] = Plasma concentration in cynomolgus monkey at 100 mg/kg, po after 2 hrs by LC/MS/MS analysis; format: ADME, organism-based, Macaca fascicularis; design: dose 100 mg/kg, route oral; method in brief: as §2
[6] = Bioavailability in cynomolgus monkey; format: ADME, organism-based, Macaca fascicularis; conditions: in vivo
[7] = Plasma concentration in cynomolgus monkey at 4 mg/kg, po after 2 hrs by LC/MS/MS analysis; format: ADME, organism-based, Macaca fascicularis; design: dose 4 mg/kg, route oral; method in brief: as §2
[8] = Clearance in cynomolgus monkey; format: ADME, organism-based, Macaca fascicularis; conditions: in vivo
[9] = Inhibition of cynomolgus monkey 11beta-HSD1 assessed as inhibition of conversion of [3H]cortisone to [3H]cortisol by scintillation proximity assay; design: species or system Macaca fascicularis
Cynomolgus monkey = conditions: Macaca fascicularis; 4 to 100 mg/kg
[10] = AUC in rat at 2 mg/kg, po; format: ADME, organism-based; design: dose 2 mg/kg, route oral; conditions: plasma
Method in brief: (§3)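 Rat PK: single iv dose of 0.5 mg/kg, with a separate oral dose of 2.0 mg/kg. Clearance, Vdss and half-life come from the iv arm. Oral AUC and %F come from the po arm.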

Rattus norvegicus [11] = experiment: Ex vivo inhibition of 11beta-HSD1 in Sprague-Dawley rat assessed as inhibition of conversion of [3H]cortisone to [3H]cortisol at 4 mg/kg, po; format: functional
Method in brief: (§4)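 Sprague–Dawley rats dosed orally at 4, 20 or 100 mg/kg; killed 2 h post-dose. Epididymal fat isolated and incubated in media containing [3H]-cortisone; rat 11β-HSD1 activity read as [3H]-cortisol formed. Reported as % inhibition over vehicle-dosed animals.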

Rattus norvegicus [12] = experiment: Ex vivo inhibition of 11beta-HSD1 in Sprague-Dawley rat assessed as inhibition of conversion of [3H]cortisone to [3H]cortisol at 20 mg/kg, po; format: functional; method in brief: as §4
[13] = Oral bioavailability in rat at 2 mg/kg; format: ADME, organism-based; conditions: in vivo; method in brief: as §3
Rattus norvegicus [14] = experiment: Ex vivo inhibition of 11beta-HSD1 in Sprague-Dawley rat assessed as inhibition of conversion of [3H]cortisone to [3H]cortisol at 100 mg/kg, po; format: functional; method in brief: as §4
[15] = Volume of distribution at steady state in rat at 0.5 mg/kg, iv and 2 mg/kg, po; format: ADME, organism-based; conditions: in vivo, read-out: Vdss; method in brief: as §3
[16] = Half life in rat at 0.5 mg/kg, iv; format: ADME, organism-based; design: dose 0.5 mg/kg, route intravenous; conditions: in vivo; method in brief: as §3
[17] = target: 11-beta-hydroxysteroid dehydrogenase 1 (Rattus norvegicus, UniProt P16232); experiment: Inhibition of rat 11beta-HSD1 assessed as inhibition of conversion of [3H]cortisone to [3H]cortisol by scintillation proximity assay
[18] = Clearance in rat at 0.5 mg/kg, iv and 2 mg/kg, po; format: ADME, organism-based; conditions: in vivo; method in brief: as §3

Sequence of 11-beta-hydroxysteroid dehydrogenase 1 (P16232 whole entry): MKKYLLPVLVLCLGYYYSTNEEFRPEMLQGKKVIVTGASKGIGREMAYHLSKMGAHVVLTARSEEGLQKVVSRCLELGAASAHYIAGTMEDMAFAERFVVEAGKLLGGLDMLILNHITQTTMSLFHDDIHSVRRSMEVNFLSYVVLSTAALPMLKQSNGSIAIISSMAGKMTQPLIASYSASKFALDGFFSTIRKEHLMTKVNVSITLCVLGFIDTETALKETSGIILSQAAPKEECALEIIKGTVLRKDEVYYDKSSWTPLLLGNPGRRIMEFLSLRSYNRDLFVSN

Activity [1] [%]	metabolised at 0.5 h [2] [%]	metabolised at 0.5 h [3] [%]	Structure (SMILES)	further results
< 5	< 10	21	C[C@](O)(c1ccc(C(=O)N(C2CC2)[C@H]2CC[C@](CNS(C)(=O)=O)(c3ccccc3)CC2)cc1)C(F)(F)F	–
< 5	< 10	< 10	C[C@](O)(c1ccc(C(=O)N(C2CC2)[C@H]2CC[C@](CCC(N)=O)(c3ccccc3)CC2)cc1)C(F)(F)F	concentration at 2 h [4]: 2000 ng/mL; concentration at 2 h [5]: 1710 ng/mL; bioavailability [6]: 81%; concentration at 2 h [7]: 151 ng/mL; clearance [8]: 1 mL/min/kg; IC50 [9]: 22 nM; inhibition (Cynomolgus monkey): Active
–	10	51	C[C@](O)(c1ccc(C(=O)N(C2CC2)[C@H]2CC[C@](CCC#N)(c3ccccc3)CC2)cc1)C(F)(F)F	–
< 5	< 10	< 10	C[C@](O)(c1ccc(C(=O)N(C2CC2)[C@H]2CC[C@](COC(N)=O)(c3ccccc3)CC2)cc1)C(F)(F)F	AUC [10]: 2770 ng·h/mL; inhibition in vivo at 4 mg/kg (Rattus norvegicus [11]): 23%; inhibition in vivo at 20 mg/kg (Rattus norvegicus [12]): 43%; bioavailability [13]: 20%; inhibition in vivo at 100 mg/kg (Rattus norvegicus [14]): 71%; Vd [15]: 1 L/kg; half-life [16]: 3.9 h; IC50 [17]: 86 nM; clearance [18]: 2.67 mL/min/kg
6	< 10	< 10	C[C@](O)(c1ccc(C(=O)N(C2CC2)[C@H]2CC[C@](CCO)(c3ccccc3)CC2)cc1)C(F)(F)F	–
–	< 10	< 10	C[C@](O)(c1ccc(C(=O)N(C2CC2)[C@H]2CC[C@](CCC(N)=O)(c3ccccc3F)CC2)cc1)C(F)(F)F	–
9	19	17	C[C@](O)(c1ccc(C(=O)N(C2CC2)[C@H]2CC[C@](CC#N)(c3ccccc3)CC2)cc1)C(F)(F)F	–
< 5	< 10	< 10	CC(=O)NC[C@]1(c2ccccc2)CC[C@H](N(C(=O)c2ccc([C@](C)(O)C(F)(F)F)cc2)C2CC2)CC1	–
< 5	< 10	< 10	C[C@](O)(c1ccc(C(=O)N(C2CC2)[C@H]2CC[C@](CC(N)=O)(c3ccccc3)CC2)cc1)C(F)(F)F	–
< 5	10	32	C[C@](O)(c1ccc(C(=O)N(C2CC2)[C@H]2CC[C@](CO)(c3ccccc3)CC2)cc1)C(F)(F)F	–

Continued, compound first:

Structure (SMILES)	Activity [1] [%]	metabolised at 0.5 h [2] [%]	metabolised at 0.5 h [3] [%]	further results
C[C@](O)(c1ccc(C(=O)N(C2CC2)[C@H]2CC[C@](COC(N)=O)(c3ccc(F)cc3)CC2)cc1)C(F)(F)F	–	< 10	< 10	–
C[C@](O)(c1ccc(C(=O)N(C2CC2)[C@H]2CC[C@](CCC(N)=O)(c3ccccn3)CC2)cc1)C(F)(F)F	–	< 10	< 10	–
C[C@](O)(c1ccc(C(=O)N(C2CC2)[C@H]2CC[C@](CCC(N)=O)(c3ccc(F)cc3)CC2)cc1)C(F)(F)F	–	< 10	< 10	–
C[C@](O)(c1ccc(C(=O)N(C2CC2)[C@H]2CC[C@](COC(N)=O)(c3cscn3)CC2)cc1)C(F)(F)F	–	< 10	< 10	AUC [10]: 618 ng·h/mL; inhibition in vivo at 4 mg/kg (Rattus norvegicus [11]): 6%; inhibition in vivo at 20 mg/kg (Rattus norvegicus [12]): 38%; bioavailability [13]: 25%; inhibition in vivo at 100 mg/kg (Rattus norvegicus [14]): 75%; Vd [15]: 3.7 L/kg; half-life [16]: 4.5 h; IC50 [17]: 30 nM; clearance [18]: 13.7 mL/min/kg
C[C@](O)(c1ccc(C(=O)N(C2CC2)[C@H]2CC[C@](O)(C3CC3)CC2)cc1)C(F)(F)F	< 5	< 10	< 10	–
C[C@](O)(c1ccc(C(=O)N(C2CC2)[C@H]2CC[C@](COC(N)=O)(c3ccc(F)cn3)CC2)cc1)C(F)(F)F	–	< 10	< 10	–
C[C@](O)(c1ccc(C(=O)N(C2CC2)[C@H]2CC[C@](COC(N)=O)(c3ccccn3)CC2)cc1)C(F)(F)F	–	< 10	< 10	AUC [10]: 6180 ng·h/mL; inhibition in vivo at 4 mg/kg (Rattus norvegicus [11]): 14%; inhibition in vivo at 20 mg/kg (Rattus norvegicus [12]): 44%; bioavailability [13]: 64%; inhibition in vivo at 100 mg/kg (Rattus norvegicus [14]): 72%; Vd [15]: 1.24 L/kg; half-life [16]: 4.2 h; IC50 [17]: 220 nM; clearance [18]: 3.5 mL/min/kg
C[C@](O)(c1ccc(C(=O)N(C2CC2)[C@H]2CC[C@](COC(N)=O)(c3ccccc3F)CC2)cc1)C(F)(F)F	–	< 10	< 10	AUC [10]: 6790 ng·h/mL; inhibition in vivo at 4 mg/kg (Rattus norvegicus [11]): 27%; inhibition in vivo at 20 mg/kg (Rattus norvegicus [12]): 43%; bioavailability [13]: 48%; inhibition in vivo at 100 mg/kg (Rattus norvegicus [14]): 70%; Vd [15]: 1.28 L/kg; half-life [16]: 5.2 h; IC50 [17]: 144 nM; clearance [18]: 2.5 mL/min/kg
